# Experimental data: ChEMBL document CHEMBL3853342, “Design, synthesis and biological evaluation of novel benzo-α-pyrone containing piperazine derivatives as potential BRAFV600E inhibitors” (Bioorg Med Chem Lett, 2016)
# Calls of active or inactive are those of the source. The rule behind the calls is not given here.
# Legend:
# [1] = Cytotoxicity against human 293T cells assessed as cell growth inhibition after 24 hrs by MTT assay; assay type: toxicity, cell-based, HEK-293T
# [2] = Antiproliferative activity against human A375 cells assessed as cell growth inhibition after 24 hrs by MTT assay; assay type: functional, cell-based; details: A-375, 24 h
# [3] = Antiproliferative activity against human WM1361 cells assessed as cell growth inhibition after 24 hrs by MTT assay; assay type: functional, cell-based; details: WM1361, 24 h
# [4] = biological target: Serine/threonine-protein kinase B-raf (Homo sapiens, UniProt P15056, V600E); experiment: Inhibition of human recombinant GST-tagged BRAF catalytic domain (416 to 766 residues) V600E mutant expressed in baculovirus expression system preincubated for 1 hr followed by human full length recombinant N-terminal His-tagged MEK1 substrate addition measured after 25 mins by gel electrophoresis method
# Chain of Serine/threonine-protein kinase B-raf (P15056 2-766 V600E limits assumed): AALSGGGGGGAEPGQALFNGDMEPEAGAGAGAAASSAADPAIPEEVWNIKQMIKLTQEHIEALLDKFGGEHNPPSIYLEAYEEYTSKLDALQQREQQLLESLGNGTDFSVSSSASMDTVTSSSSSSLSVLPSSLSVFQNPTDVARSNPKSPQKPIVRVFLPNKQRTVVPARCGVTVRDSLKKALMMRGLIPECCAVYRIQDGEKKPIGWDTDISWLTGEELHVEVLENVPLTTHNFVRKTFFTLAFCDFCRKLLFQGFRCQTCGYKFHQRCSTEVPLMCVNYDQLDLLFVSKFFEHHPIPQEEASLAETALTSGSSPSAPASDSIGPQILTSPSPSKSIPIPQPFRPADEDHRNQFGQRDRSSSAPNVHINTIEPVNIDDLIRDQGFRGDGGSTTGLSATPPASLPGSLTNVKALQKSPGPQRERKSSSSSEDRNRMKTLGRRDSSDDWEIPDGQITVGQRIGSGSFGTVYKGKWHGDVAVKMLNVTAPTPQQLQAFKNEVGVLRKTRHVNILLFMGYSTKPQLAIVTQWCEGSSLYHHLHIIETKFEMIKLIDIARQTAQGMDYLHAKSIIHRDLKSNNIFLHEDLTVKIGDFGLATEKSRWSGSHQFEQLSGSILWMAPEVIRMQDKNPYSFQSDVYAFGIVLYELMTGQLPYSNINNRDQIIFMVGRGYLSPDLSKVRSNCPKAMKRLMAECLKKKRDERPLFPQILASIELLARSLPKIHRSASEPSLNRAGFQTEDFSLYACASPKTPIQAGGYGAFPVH
# [5] = Antiproliferative activity against human WM266.4 cells harboring BRAF V600E mutant assessed as cell growth inhibition after 24 hrs by MTT assay; assay type: functional, cell-based; details: WM 266-4, 24 h
# WM 266-4 [6] = experiment: Induction of apoptosis in human WM266.4 cells assessed as viable cells at 2 uM after 24 hrs by Annexin V-FITC/propidium iodide based flow cytometric analysis (reference value: 92.9 %); assay type: functional; details: WM 266-4, 24 h, read-out: Activity
# In short: (§1)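 Apoptosis in WM266-4 (BRAF V600E) cells after 24 h at 0, 2, 4 or 8 µM, by Annexin V-FITC/PI dual staining and flow cytometry. Percentages of apoptotic cells were calculated. Three independent experiments.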
# [7] = Induction of apoptosis in human WM1361 cells assessed as late apoptotic cells at 60 uM after 24 hrs by Annexin V-FITC/propidium iodide based flow cytometric analysis (reference value: 2.96 %); assay type: functional
# [8] = Cell cycle arrest in human WM266.4 cells assessed as accumulation at G2/M phase at 4 uM after 24 hrs by propidium iodide staining based FACS analysis (reference value: 5.79 to 14.39%); assay type: functional; details: WM 266-4
# In short: (§2)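 WM266-4 (BRAF V600E melanoma) cells exposed to 0, 2, 4 or 8 µM for 24 h. Cell-cycle distribution by flow cytometry, with G1, S and G2/M fractions gated. Three independent experiments.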
# [9] = Cell cycle arrest in human WM266.4 cells assessed as accumulation at G2/M phase at 4 uM after 36 hrs by propidium iodide staining based FACS analysis (reference value: 5.79 %); assay type: functional; details: WM 266-4
# [10] = Cell cycle arrest in human WM266.4 cells assessed as accumulation at S phase at 8 uM after 12 hrs by propidium iodide staining based FACS analysis (reference value: 29.51 %); details: WM 266-4
# [11] = Induction of apoptosis in human WM1361 cells assessed as viable cells at 20 uM after 24 hrs by Annexin V-FITC/propidium iodide based flow cytometric analysis (reference value: 95.2 %); assay type: functional; details: WM1361, 24 h, read-out: Activity
# [12] = Cell cycle arrest in human WM266.4 cells assessed as accumulation at S phase at 8 uM after 36 hrs by propidium iodide staining based FACS analysis (reference value: 29.51 %); details: WM 266-4
# [13] = Cell cycle arrest in human WM266.4 cells assessed as accumulation at G0/G1 phase at 8 uM after 24 hrs by propidium iodide staining based FACS analysis (reference value: 56.58 %); assay type: functional; details: WM 266-4; in short: as §2
# [14] = Cell cycle arrest in human WM266.4 cells assessed as accumulation at S phase at 8 uM after 24 hrs by propidium iodide staining based FACS analysis (reference value: 29.03 %); assay type: functional; details: WM 266-4; in short: as §2
# [15] = Cell cycle arrest in human WM266.4 cells assessed as accumulation at G0/G1 phase at 2 uM after 24 hrs by propidium iodide staining based FACS analysis (reference value: 56.58 %); assay type: functional; details: WM 266-4; in short: as §2
# [16] = Induction of apoptosis in human WM1361 cells assessed as early apoptotic cells at 40 uM after 24 hrs by Annexin V-FITC/propidium iodide based flow cytometric analysis (reference value: 1.02 %); assay type: functional
# [17] = Induction of apoptosis in human WM1361 cells assessed as early apoptotic cells at 60 uM after 24 hrs by Annexin V-FITC/propidium iodide based flow cytometric analysis (reference value: 1.02 %); assay type: functional
# [18] = Cell cycle arrest in human WM266.4 cells assessed as accumulation at G2/M phase at 8 uM after 12 hrs by propidium iodide staining based FACS analysis (reference value: 5.79 %); details: WM 266-4
# WM 266-4 [19] = experiment: Induction of apoptosis in human WM266.4 cells assessed as late apoptotic cells at 8 uM after 24 hrs by Annexin V-FITC/propidium iodide based flow cytometric analysis (reference value: 5.04 %); assay type: functional; in short: as §1
# WM 266-4 [20] = experiment: Induction of apoptosis in human WM266.4 cells assessed as early apoptotic cells at 2 uM after 24 hrs by Annexin V-FITC/propidium iodide based flow cytometric analysis (reference value: 1.60 %); assay type: functional; in short: as §1
# WM 266-4 [21] = experiment: Induction of apoptosis in human WM266.4 cells assessed as early apoptotic cells at 4 uM after 24 hrs by Annexin V-FITC/propidium iodide based flow cytometric analysis (reference value: 1.60 %); assay type: functional; in short: as §1
# WM 266-4 [22] = experiment: Induction of apoptosis in human WM266.4 cells assessed as necrotic cells at 2 uM after 24 hrs by Annexin V-FITC/propidium iodide based flow cytometric analysis (reference value: 0.435 %); assay type: functional; in short: as §1
# [23] = Induction of apoptosis in human WM1361 cells assessed as early apoptotic cells at 20 uM after 24 hrs by Annexin V-FITC/propidium iodide based flow cytometric analysis (reference value: 1.02 %); assay type: functional
# WM 266-4 [24] = experiment: Induction of apoptosis in human WM266.4 cells assessed as necrotic cells at 4 uM after 24 hrs by Annexin V-FITC/propidium iodide based flow cytometric analysis (reference value: 0.435 %); assay type: functional; in short: as §1
# [25] = Cell cycle arrest in human WM266.4 cells assessed as accumulation at G0/G1 phase at 4 uM after 24 hrs by propidium iodide staining based FACS analysis (reference value: 56.58 to 64.70%); assay type: functional; details: WM 266-4; in short: as §2
# [26] = Cell cycle arrest in human WM266.4 cells assessed as accumulation at G2/M phase at 2 uM after 24 hrs by propidium iodide staining based FACS analysis (reference value: 14.39 %); assay type: functional; details: WM 266-4; in short: as §2
# WM 266-4 [27] = experiment: Induction of apoptosis in human WM266.4 cells assessed as early apoptotic cells at 8 uM after 24 hrs by Annexin V-FITC/propidium iodide based flow cytometric analysis (reference value: 1.60 %); assay type: functional; in short: as §1
# [28] = Induction of apoptosis in human WM1361 cells assessed as late apoptotic cells at 40 uM after 24 hrs by Annexin V-FITC/propidium iodide based flow cytometric analysis (reference value: 2.96 %); assay type: functional
# [29] = Induction of apoptosis in human WM1361 cells assessed as necrotic cells at 60 uM after 24 hrs by Annexin V-FITC/propidium iodide based flow cytometric analysis (reference value: 0.860 %); assay type: functional
# [30] = Cell cycle arrest in human WM266.4 cells assessed as accumulation at G2/M phase at 8 uM after 24 hrs by propidium iodide staining based FACS analysis (reference value: 14.39 %); assay type: functional; details: WM 266-4; in short: as §2
# WM 266-4 [31] = experiment: Induction of apoptosis in human WM266.4 cells assessed as late apoptotic cells at 4 uM after 24 hrs by Annexin V-FITC/propidium iodide based flow cytometric analysis (reference value: 5.04 %); assay type: functional; in short: as §1
# [32] = Induction of apoptosis in human WM1361 cells assessed as viable cells at 40 uM after 24 hrs by Annexin V-FITC/propidium iodide based flow cytometric analysis (reference value: 95.2 %); assay type: functional; details: WM1361, 24 h, read-out: Activity
# [33] = Cell cycle arrest in human WM266.4 cells assessed as accumulation at S phase at 2 uM after 24 hrs by propidium iodide staining based FACS analysis (reference value: 29.03 %); assay type: functional; details: WM 266-4; in short: as §2
# [34] = Induction of apoptosis in human WM1361 cells assessed as late apoptotic cells at 20 uM after 24 hrs by Annexin V-FITC/propidium iodide based flow cytometric analysis (reference value: 2.96 %); assay type: functional
# [35] = Cell cycle arrest in human WM266.4 cells assessed as accumulation at G0/G1 phase at 8 uM after 36 hrs by propidium iodide staining based FACS analysis (reference value: 64.70 %); details: WM 266-4
# [36] = Induction of apoptosis in human WM1361 cells assessed as necrotic cells at 40 uM after 24 hrs by Annexin V-FITC/propidium iodide based flow cytometric analysis (reference value: 0.860 %); assay type: functional
# [37] = Induction of apoptosis in human WM1361 cells assessed as necrotic cells at 20 uM after 24 hrs by Annexin V-FITC/propidium iodide based flow cytometric analysis (reference value: 0.860 %); assay type: functional
# [38] = Cell cycle arrest in human WM266.4 cells assessed as accumulation at S phase at 4 uM after 24 hrs by propidium iodide staining based FACS analysis (reference value: 29.03 to 29.51%); assay type: functional; details: WM 266-4; in short: as §2
# WM 266-4 [39] = experiment: Induction of apoptosis in human WM266.4 cells assessed as viable cells at 4 uM after 24 hrs by Annexin V-FITC/propidium iodide based flow cytometric analysis (reference value: 92.9 %); assay type: functional; details: WM 266-4, 24 h, read-out: Activity; in short: as §1
# WM 266-4 [40] = experiment: Induction of apoptosis in human WM266.4 cells assessed as DNA fragmentation up to 8 uM after 24 hrs by agarose gel electrophoresis; assay type: functional, cell-based
# In short: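 DNA ladder assay: WM266-4 cells cultured at 37 °C for 24 h with 0, 2, 4 or 8 µM. DNA isolated and run on 2.0% agarose gel beside 2000 bp and 15000 bp markers. Untreated cells served as control.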
# [41] = Cell cycle arrest in human WM266.4 cells assessed as accumulation at G0/G1 phase at 8 uM after 12 hrs by propidium iodide staining based FACS analysis (reference value: 64.70 %); details: WM 266-4
# WM 266-4 [42] = experiment: Induction of apoptosis in human WM266.4 cells assessed as late apoptotic cells at 2 uM after 24 hrs by Annexin V-FITC/propidium iodide based flow cytometric analysis (reference value: 5.04 %); assay type: functional; in short: as §1
# WM 266-4 [43] = experiment: Induction of apoptosis in human WM266.4 cells assessed as necrotic cells at 8 uM after 24 hrs by Annexin V-FITC/propidium iodide based flow cytometric analysis (reference value: 0.435 %); assay type: functional; in short: as §1
# WM 266-4 [44] = experiment: Induction of apoptosis in human WM266.4 cells assessed as increase in apoptotic cells after 24 hrs by Annexin V-FITC/propidium iodide based flow cytometric analysis; assay type: functional, cell-based; in short: as §1
# [45] = Induction of apoptosis in human WM1361 cells assessed as viable cells at 60 uM after 24 hrs by Annexin V-FITC/propidium iodide based flow cytometric analysis (reference value: 95.2 %); assay type: functional; details: WM1361, 24 h, read-out: Activity
# WM 266-4 [46] = experiment: Induction of apoptosis in human WM266.4 cells assessed as viable cells at 8 uM after 24 hrs by Annexin V-FITC/propidium iodide based flow cytometric analysis (reference value: 92.9 %); assay type: functional; details: WM 266-4, 24 h, read-out: Activity; in short: as §1
smiles,measurement,setting,value
O=c1oc2ccccc2c(N2CCN(C(c3ccc(F)cc3)c3ccc(F)cc3)CC2)c1CO,CC50 at 24 h,[1],> 50 µM
same,IC50,[2],3.16 µM
same,IC50,[3],29.4 µM
same,IC50,[4],0.68 µM
same,IC50,[5],2.57 µM
CCN1CCN(c2c(CO)c(=O)oc3ccccc23)CC1,CC50 at 24 h,[1],> 50 µM
same,IC50,[2],> 50 µM
same,IC50,[3],> 100 µM
same,IC50,[4],> 50 µM
same,IC50,[5],> 50 µM
O=c1oc2ccccc2c(N2CCN(C(c3ccccc3)c3ccccc3)CC2)c1CO,viability at 2 µM,WM 266-4 [6],67%
same,Activity,[7],5.29%
same,Activity,[8],7.56%
same,CC50 at 24 h,[1],> 50 µM
same,Activity,[9],2.41%
same,Activity,[10],21.6%
same,viability at 20 µM,[11],94.1%
same,Activity,[12],8.26%
same,Activity,[13],82.4%
same,Activity,[14],6.48%
same,Activity,[15],65.8%
same,Activity,[16],0.856%
same,IC50,[2],2.24 µM
same,IC50,[3],21.1 µM
same,Activity,[17],1.61%
same,Activity,[18],12.2%
same,Activity,WM 266-4 [19],32.7%
same,Activity,WM 266-4 [20],13.4%
same,Activity,WM 266-4 [21],24.4%
same,Activity,WM 266-4 [22],5.06%
same,Activity,[23],1.16%
same,Activity,WM 266-4 [24],1.88%
same,Activity,[25],76.4%
same,Activity,[26],12.6%
same,Activity,WM 266-4 [27],27.1%
same,Activity,[28],5.11%
same,Activity,[29],1.31%
same,Activity,[30],11.1%
same,Activity,WM 266-4 [31],21.2%
same,viability at 40 µM,[32],92.9%
same,Activity,[33],21.6%
same,IC50,[4],0.37 µM
same,Activity,[34],3.36%
same,Activity,[35],89.3%
same,Activity,[36],1.15%
same,Activity,[37],1.36%
same,Activity,[38],5.88%
same,viability at 4 µM,WM 266-4 [39],52.5%
same,Activity,WM 266-4 [40],Active
same,Activity,[41],66.2%
same,Activity,WM 266-4 [42],14.5%
same,Activity,WM 266-4 [43],3.07%
same,Activity,WM 266-4 [44],Dose-dependent effect
same,viability at 60 µM,[45],91.8%
same,viability at 8 µM,WM 266-4 [46],37.1%
same,IC50,[5],1.35 µM
O=c1oc2ccccc2c(N2CCN(c3ccc(Cl)c(Cl)c3)CC2)c1CO,CC50 at 24 h,[1],> 50 µM
same,IC50,[2],7.66 µM
same,IC50,[3],42.7 µM
same,IC50,[4],2.56 µM
same,IC50,[5],6.04 µM
